Active and inactive are the calls of the source. No cut-off for these calls is given here.
Experiments:
[1] = system: Serine/threonine-protein kinase B-raf (Homo sapiens), P15056 [V600E]; test: Inhibition of human partial length BRAF V600E mutant (S429 to E741 residues) expressed in mammalian expression system assessed as enzyme remaining activity at 1000 nM by Kinomescan method relative to control
[2] = target: Mitogen-activated protein kinase 3 (Homo sapiens) (UniProt P27361); test: Inhibition of wild-type human full length ERK1 (M1 to P379 residues) expressed in bacterial expression system assessed as enzyme remaining activity at 1000 nM by Kinomescan method relative to control
[3] = target: Fibroblast growth factor receptor 2 (Homo sapiens) (UniProt P21802); test: Inhibition of wild-type human partial length FGFR2 (D457 to E769 residues) expressed in bacterial expression system assessed as enzyme remaining activity at 1000 nM by Kinomescan method relative to control
[4] = target: Fibroblast growth factor receptor 3 (Homo sapiens) (UniProt P22607); test: Inhibition of wild-type human partial length FGFR3 (R442 to S771 residues) expressed in bacterial expression assessed as enzyme remaining activity at 1000 nM by Kinomescan method relative to control
[5] = target: Cyclin-dependent kinase 3 (Homo sapiens) (UniProt Q00526); test: Inhibition of wild-type human full length CDK3 (M1 to H305 residues) expressed in bacterial expression system assessed as enzyme remaining activity at 1000 nM by Kinomescan method relative to control
[6] = target: Cyclin-dependent kinase 7 (Homo sapiens) (UniProt P50613); test: Inhibition of wild-type human full length CDK7 (M1 to L344 residues) expressed in mammalian expression system assessed as enzyme remaining activity at 1000 nM by Kinomescan method relative to control
[7] = target: Mitogen-activated protein kinase kinase kinase 4 (Homo sapiens) (UniProt Q9Y6R4); test: Inhibition of wild-type human partial length MAP3K4 (G1319 to E1608 residues) expressed in bacterial expression system assessed as enzyme remaining activity at 1000 nM by Kinomescan method relative to control
[8] = target: MAP kinase-activated protein kinase 2 (Homo sapiens) (UniProt P49137); test: Inhibition of wild-type human partial length MAPKAPK2 (V48 to D345 residues) expressed in bacterial expression system assessed as enzyme remaining activity at 1000 nM by Kinomescan method relative to control
[9] = target: Dual specificity mitogen-activated protein kinase kinase 2 (Homo sapiens) (UniProt P36507); test: Inhibition of wild-type human full length MEK2 (M1 to V400 residues) expressed in mammalian expression system assessed as enzyme remaining activity at 1000 nM by Kinomescan method relative to control
[10] = target: Inhibitor of nuclear factor kappa-B kinase subunit beta (Homo sapiens) (UniProt O14920); test: Inhibition of wild-type human full length IKK-beta (M1 to S756 residues) expressed in mammalian expression system assessed as enzyme remaining activity at 1000 nM by Kinomescan method relative to control
[11] = target: Proto-oncogene tyrosine-protein kinase Src (Homo sapiens) (UniProt P12931); test: Inhibition of wild-type human partial length SRC (L240 to L536 residues) expressed in bacterial expression system assessed as enzyme remaining activity at 1000 nM by Kinomescan method relative to control
[12] = target: T1, Receptor-interacting serine/threonine-protein kinase 1 (Homo sapiens, UniProt Q13546); test: Inhibition of RIPK1 phosphorylation in TNFalpha/smac mimetic/Z-VAD-fmk stimulated human HT-29 cells at 1 uM treated prior to TNFalpha/smac mimetic/Z-VAD-fmk stimulation and measured after 2 to 4 hrs by SDS-PAGE based immunoblot assay; format: cell-based; settings: ht-29, 1 µM
T1 sequence (Q13546 whole entry): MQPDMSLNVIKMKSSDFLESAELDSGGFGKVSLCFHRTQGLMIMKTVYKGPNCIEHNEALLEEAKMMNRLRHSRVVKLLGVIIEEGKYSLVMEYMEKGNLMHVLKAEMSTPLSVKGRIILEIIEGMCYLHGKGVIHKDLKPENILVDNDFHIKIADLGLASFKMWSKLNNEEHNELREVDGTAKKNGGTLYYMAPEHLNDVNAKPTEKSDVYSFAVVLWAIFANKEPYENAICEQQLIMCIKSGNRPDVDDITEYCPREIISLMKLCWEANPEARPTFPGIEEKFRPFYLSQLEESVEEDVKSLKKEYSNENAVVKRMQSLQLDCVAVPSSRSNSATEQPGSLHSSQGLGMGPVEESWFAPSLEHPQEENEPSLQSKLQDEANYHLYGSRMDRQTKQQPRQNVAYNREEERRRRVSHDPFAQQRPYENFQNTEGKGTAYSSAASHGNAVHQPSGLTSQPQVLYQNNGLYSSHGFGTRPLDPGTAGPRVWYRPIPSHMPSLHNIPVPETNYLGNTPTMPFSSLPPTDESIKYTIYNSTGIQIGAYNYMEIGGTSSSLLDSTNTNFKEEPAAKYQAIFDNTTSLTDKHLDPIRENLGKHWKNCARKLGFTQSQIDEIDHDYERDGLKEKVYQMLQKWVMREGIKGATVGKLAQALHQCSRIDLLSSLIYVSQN

[13] = target: Receptor-interacting serine/threonine-protein kinase 3 (Homo sapiens, UniProt Q9Y572); test: Inhibition of RIPK3 phosphorylation in human HT-29 cells assessed as reduction in TNFalpha/smac mimetic/Z-VAD-fmk-induced necrosome formation at 1 uM treated prior to TNFalpha/smac mimetic/Z-VAD-fmk stimulation and measured after 4 hrs by immunoprecipitation based assay; format: cell-based
Procedure, shortened: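 HT-29 cells treated with 1 μM compound or DMSO for 4 h, then lysed in M2 buffer. Lysates immunoprecipitated overnight at 4 °C with anti-RIPK1 (1 μg) on protein A/G agarose. Bound proteins boiled off and resolved on 4–20% SDS gels, then immunoblotted.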

[14] = Tmax in Sprague-Dawley rat at 1 mg/kg, iv by LC-tandem mass spectrometry analysis; format: ADME, organism-based; settings: in vivo
Procedure, shortened: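 Male Sprague-Dawley rats received compound iv (1 mg/kg) or intragastrically (5 mg/kg). The vehicle was 5% DMSO, 10% Tween 80 and 75% saline, at 0.2 or 1 mg/mL. Blood was sampled at several time points and centrifuged at 4 °C. Plasma was stored at -80 °C and analysed by LC/MS/MS. Parameters were derived by noncompartmental analysis of individual animal data.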

[15] = AUC (0 to infinity) in Sprague-Dawley rat at 1 mg/kg, iv by LC-tandem mass spectrometry analysis; format: ADME, organism-based; design: dose 1 mg/kg, time infinity, route intravenous; settings: in vivo
Procedure, shortened: (§1)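 Male Sprague-Dawley rats dosed once i.v. at 1 mg/kg or intragastrically at 5 mg/kg. Compound dissolved in 5% DMSO, 10% Tween 80, 75% physiological saline at 0.2 and 1 mg/mL. Blood taken at several time points, plasma spun at 4 °C, stored at -80 °C, assayed by LC/MS/MS. Parameters from individual animals by noncompartmental analysis.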

[16] = Clearance in Sprague-Dawley rat at 1 mg/kg, iv by LC-tandem mass spectrometry analysis; format: ADME, organism-based; settings: in vivo; procedure, shortened: as §1
[17] = Cmax in Sprague-Dawley rat at 5 mg/kg, po by LC-tandem mass spectrometry analysis; format: ADME, organism-based; design: dose 5 mg/kg, route oral; settings: in vivo; procedure, shortened: as §1
[18] = Toxicity in Sprague-Dawley rat at 1 mg/kg, iv or 5 mg/kg, po; format: organism-based; settings: in vivo

Sequence of Inhibitor of nuclear factor kappa-B kinase subunit beta (Homo sapiens) (O14920 whole entry, the tested form may be a part): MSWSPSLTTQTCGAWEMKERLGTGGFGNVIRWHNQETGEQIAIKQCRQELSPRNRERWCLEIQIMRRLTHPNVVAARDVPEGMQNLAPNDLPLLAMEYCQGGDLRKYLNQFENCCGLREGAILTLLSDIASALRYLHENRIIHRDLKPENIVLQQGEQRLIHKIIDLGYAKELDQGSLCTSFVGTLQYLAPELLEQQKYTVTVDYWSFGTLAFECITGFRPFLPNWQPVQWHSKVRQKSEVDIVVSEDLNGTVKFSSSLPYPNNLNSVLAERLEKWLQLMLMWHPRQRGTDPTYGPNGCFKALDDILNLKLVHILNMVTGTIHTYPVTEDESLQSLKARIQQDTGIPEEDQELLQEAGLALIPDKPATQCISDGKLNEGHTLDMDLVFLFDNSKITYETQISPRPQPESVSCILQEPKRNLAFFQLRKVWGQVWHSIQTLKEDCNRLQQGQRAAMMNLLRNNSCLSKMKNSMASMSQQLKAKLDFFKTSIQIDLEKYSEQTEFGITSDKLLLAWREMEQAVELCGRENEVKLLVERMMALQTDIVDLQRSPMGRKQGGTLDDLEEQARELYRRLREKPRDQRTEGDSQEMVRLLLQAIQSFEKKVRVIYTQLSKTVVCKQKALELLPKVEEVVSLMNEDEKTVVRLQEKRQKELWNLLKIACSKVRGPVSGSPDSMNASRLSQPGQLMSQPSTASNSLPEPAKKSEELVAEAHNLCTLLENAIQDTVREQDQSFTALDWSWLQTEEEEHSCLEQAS
Sequence of Dual specificity mitogen-activated protein kinase kinase 2 (Homo sapiens) (P36507 whole entry, the tested form may be a part): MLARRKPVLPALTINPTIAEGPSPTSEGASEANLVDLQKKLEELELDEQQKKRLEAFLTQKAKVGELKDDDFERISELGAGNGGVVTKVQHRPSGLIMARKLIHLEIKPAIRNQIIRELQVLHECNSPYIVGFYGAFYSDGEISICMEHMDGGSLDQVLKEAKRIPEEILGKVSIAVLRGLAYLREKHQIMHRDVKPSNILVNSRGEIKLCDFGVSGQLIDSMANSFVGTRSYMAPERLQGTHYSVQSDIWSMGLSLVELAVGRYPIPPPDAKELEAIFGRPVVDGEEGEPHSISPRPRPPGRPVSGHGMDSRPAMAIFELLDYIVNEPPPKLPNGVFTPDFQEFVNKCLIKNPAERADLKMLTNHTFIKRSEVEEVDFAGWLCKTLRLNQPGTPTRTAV
Sequence of MAP kinase-activated protein kinase 2 (Homo sapiens) (P49137 whole entry, looked up, the tested form may be a part): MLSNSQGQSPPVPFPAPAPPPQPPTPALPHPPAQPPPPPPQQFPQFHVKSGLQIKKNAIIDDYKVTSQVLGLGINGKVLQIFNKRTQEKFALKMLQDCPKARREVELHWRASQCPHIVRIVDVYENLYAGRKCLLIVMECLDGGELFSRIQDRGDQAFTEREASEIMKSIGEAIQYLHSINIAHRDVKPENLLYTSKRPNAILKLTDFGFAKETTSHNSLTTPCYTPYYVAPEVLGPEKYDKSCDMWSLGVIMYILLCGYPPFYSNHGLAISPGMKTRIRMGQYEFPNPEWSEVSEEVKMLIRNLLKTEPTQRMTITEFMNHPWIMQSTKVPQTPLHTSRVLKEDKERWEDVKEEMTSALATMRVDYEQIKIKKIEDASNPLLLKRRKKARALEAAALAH
Sequence of Receptor-interacting serine/threonine-protein kinase 3 (Q9Y572 whole entry, looked up): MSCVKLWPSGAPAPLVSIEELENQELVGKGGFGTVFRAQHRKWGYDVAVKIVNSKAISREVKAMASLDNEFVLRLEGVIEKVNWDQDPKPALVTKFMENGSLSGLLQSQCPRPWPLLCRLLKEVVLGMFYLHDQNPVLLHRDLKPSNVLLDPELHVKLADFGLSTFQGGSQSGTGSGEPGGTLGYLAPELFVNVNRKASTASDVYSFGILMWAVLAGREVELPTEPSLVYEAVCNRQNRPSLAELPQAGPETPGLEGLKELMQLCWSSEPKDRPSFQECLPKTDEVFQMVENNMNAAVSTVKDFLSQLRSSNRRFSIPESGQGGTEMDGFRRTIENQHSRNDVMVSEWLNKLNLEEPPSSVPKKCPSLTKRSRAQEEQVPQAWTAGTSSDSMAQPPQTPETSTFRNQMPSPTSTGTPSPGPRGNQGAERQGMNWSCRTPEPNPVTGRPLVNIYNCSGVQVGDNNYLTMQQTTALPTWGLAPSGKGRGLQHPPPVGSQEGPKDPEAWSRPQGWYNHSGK
Sequence of Cyclin-dependent kinase 3 (Homo sapiens) (Q00526 whole entry, looked up, the tested form may be a part): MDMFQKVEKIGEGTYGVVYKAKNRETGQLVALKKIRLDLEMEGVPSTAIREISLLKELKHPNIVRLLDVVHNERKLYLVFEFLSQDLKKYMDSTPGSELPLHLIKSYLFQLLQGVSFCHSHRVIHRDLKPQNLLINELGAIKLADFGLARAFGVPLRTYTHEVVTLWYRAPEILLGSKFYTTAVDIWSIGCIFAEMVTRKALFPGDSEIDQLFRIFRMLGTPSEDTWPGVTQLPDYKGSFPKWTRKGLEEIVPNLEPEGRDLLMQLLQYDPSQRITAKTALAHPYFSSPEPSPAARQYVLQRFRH
Sequence of Fibroblast growth factor receptor 3 (Homo sapiens) (P22607 23-806 limits assumed): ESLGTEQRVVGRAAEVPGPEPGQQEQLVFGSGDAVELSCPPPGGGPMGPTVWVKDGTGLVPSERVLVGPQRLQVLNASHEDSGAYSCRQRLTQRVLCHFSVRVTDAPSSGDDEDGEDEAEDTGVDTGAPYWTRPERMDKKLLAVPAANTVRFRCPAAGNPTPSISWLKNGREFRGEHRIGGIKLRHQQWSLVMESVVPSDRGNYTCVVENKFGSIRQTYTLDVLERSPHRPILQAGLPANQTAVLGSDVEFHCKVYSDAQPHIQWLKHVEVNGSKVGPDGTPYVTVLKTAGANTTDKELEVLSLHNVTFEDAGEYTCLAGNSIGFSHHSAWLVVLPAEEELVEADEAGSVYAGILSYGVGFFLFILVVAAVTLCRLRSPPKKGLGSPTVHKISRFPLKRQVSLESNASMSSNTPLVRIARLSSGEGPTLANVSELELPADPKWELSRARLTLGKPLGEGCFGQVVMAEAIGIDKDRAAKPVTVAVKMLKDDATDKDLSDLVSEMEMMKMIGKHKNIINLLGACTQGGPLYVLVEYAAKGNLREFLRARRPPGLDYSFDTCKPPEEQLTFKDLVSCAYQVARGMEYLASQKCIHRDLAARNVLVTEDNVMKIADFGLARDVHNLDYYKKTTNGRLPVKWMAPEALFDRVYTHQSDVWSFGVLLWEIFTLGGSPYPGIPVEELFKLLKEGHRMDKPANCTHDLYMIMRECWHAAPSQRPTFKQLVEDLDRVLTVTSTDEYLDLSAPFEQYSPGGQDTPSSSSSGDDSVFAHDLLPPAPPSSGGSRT
Sequence of Mitogen-activated protein kinase 3 (Homo sapiens) (P27361 whole entry, the tested form may be a part): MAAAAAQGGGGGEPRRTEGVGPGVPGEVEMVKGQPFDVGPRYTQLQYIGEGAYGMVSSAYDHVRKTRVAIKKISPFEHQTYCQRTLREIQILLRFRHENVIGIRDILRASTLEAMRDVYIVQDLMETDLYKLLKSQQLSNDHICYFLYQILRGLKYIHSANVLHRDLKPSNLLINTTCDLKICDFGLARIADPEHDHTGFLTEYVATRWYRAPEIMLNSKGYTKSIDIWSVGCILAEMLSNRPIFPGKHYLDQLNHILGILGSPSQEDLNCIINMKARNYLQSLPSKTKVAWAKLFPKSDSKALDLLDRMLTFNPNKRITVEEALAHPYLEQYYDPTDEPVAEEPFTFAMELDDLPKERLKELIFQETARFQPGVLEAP
Sequence of Proto-oncogene tyrosine-protein kinase Src (Homo sapiens) (P12931 2-536 limits assumed): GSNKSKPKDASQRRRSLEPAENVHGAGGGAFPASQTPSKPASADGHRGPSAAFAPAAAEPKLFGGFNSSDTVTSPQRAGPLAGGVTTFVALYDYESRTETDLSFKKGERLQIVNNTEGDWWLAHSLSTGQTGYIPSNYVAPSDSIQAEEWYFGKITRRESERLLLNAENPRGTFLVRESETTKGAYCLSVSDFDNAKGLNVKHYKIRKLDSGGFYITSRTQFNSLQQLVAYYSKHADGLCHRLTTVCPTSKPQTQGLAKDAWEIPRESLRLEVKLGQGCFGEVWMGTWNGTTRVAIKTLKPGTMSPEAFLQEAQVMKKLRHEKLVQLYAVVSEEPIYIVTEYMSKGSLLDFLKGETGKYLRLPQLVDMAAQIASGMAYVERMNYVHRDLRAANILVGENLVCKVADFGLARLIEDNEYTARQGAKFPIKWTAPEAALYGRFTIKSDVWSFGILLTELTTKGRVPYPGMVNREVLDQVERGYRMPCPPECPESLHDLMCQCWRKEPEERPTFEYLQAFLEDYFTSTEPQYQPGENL
Sequence of Serine/threonine-protein kinase B-raf (Homo sapiens), P15056 [V600E] (P15056 whole entry V600E, the tested form may be a part): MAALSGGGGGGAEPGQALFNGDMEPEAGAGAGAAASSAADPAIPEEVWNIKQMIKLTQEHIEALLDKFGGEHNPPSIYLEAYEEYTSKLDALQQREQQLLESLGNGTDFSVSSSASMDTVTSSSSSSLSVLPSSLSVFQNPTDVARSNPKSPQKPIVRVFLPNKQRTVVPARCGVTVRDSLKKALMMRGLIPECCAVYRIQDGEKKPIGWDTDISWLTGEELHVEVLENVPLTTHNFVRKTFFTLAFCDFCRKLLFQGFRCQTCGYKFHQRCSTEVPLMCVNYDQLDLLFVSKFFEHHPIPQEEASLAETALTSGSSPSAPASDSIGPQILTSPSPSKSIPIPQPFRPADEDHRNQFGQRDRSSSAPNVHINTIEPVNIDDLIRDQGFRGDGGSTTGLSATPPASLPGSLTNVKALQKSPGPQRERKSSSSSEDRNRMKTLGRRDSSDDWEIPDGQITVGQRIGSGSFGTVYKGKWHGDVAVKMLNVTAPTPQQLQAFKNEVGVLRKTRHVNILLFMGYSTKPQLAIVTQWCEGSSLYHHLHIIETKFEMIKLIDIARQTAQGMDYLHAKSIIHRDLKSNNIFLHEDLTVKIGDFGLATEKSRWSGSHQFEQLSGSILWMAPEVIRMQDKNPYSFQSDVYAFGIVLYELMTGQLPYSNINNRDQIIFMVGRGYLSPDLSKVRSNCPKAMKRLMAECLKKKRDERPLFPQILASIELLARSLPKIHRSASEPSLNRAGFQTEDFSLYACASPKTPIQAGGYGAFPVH

`O=C(Nc1cccc(Br)c1)Nc1cc(Oc2ccc3nc(NC(=O)C4CC4)sc3c2)ccc1F` gave an Activity [1] of 1.8%, an Activity [2] of 100% and an Activity [3] of 22%. For the same compound, the Activity [4] was 62%, the Activity [5] was 96% and the Activity [6] was 81%. The Activity [7] was 100%, the Activity [8] was 100% and the Activity [9] was 83%. The Activity [10] was 97%, the Activity [11] was 0% and the “inhibition (INH)” value [12] was “Not Active”. For the same compound, the inhibition [13] was “Active”, the Tmax [14] was 4.98 min and the AUC(0-inf) [15] was 6500 ng·h/mL. The clearance [16] was 2.6 mL/min/kg, the Cmax [17] was 345 ng/mL and the Activity [18] was “Non-Toxic”.

From ChEMBL document CHEMBL4406794, “N-(7-Cyano-6-(4-fluoro-3-(2-(3-(trifluoromethyl)phenyl)acetamido)phenoxy)benzo[d]thiazol-2-yl)cyclopropanecarboxamide (TAK-632) Analogues as Novel Necroptosis Inhibitors by Targeting Receptor-Interacting Protein Kinase 3 (RIPK3): Synthesis, Structure-Activity Relationships, and in Vivo Efficacy” (J Med Chem, 2019)
